This passage reports MIC, zone of inhibition and Activity results from ChEMBL document CHEMBL4814044, “Design and synthesis, biological evaluation of bis-(1,2,3- and 1,2,4)-triazole derivatives as potential antimicrobial and antifungal agents” (2021).

Calls of active or inactive are those of the source.

Common to all, as to type: functional
One assay has as its system Staphylococcus aureus. The assay can be described thus: Antibacterial activity against Staphylococcus aureus MTCC 96 assessed as bacterial growth inhibition by microdilution method. Put shortly: (§1)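 Broth microdilution against Gram-positive and Gram-negative strains. The endpoint is the minimal inhibitory concentration, in µg/ml.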
A further assay has as its system Bacillus subtilis. The assay can be described thus: Antibacterial activity against Bacillus subtilis MTCC 441 assessed as bacterial growth inhibition by microdilution method. The method in brief: as §1
In general terms: Dilution methods test growth across graded concentrations, often in twofold steps.

For a further assay, the system named is Pseudomonas aeruginosa. The assay can be described thus: Antibacterial activity against Pseudomonas aeruginosa MTCC 424 assessed as bacterial growth inhibition by microdilution method. Put shortly:
as §1

The next assay deals with Escherichia coli. The assay can be described thus: Antibacterial activity against Escherichia coli MTCC 443 assessed as bacterial growth inhibition by microdilution method. Put shortly: as §1
Assay [1] concerns Aspergillus niger. The assay can be described thus: Antifungal activity against Aspergillus niger MTCC 404 assessed as zone of inhibition at 15.9 uM incubated for 2 days by cross streak plate method. Conditions: MTCC 404, 48 h, time 2 day, read-out: IZ. The method in brief:
(§2)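 Fungal strain (A. niger MTCC 404 or S. cerevisiae MTCC 1344) was incubated with the compound for 2 days at 37 °C. Growth inhibition was then assessed by the cross streak plate method.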

Assay [2] has as its system Aspergillus niger. The assay can be described thus: Antifungal activity against Aspergillus niger MTCC 404 assessed as zone of inhibition at 23.9 uM incubated for 2 days by cross streak plate method. The note with it: MTCC 404, 48 h, time 2 day, read-out: IZ. Put shortly: as §2
The test system of assay [3] is Aspergillus niger. The assay can be described thus: Antifungal activity against Aspergillus niger MTCC 404 assessed as zone of inhibition at 31.8 uM incubated for 2 days by cross streak plate method. Conditions: MTCC 404, 48 h, time 2 day, read-out: IZ. The method in brief: as §2
Assay [4] deals with Saccharomyces cerevisiae. The assay can be described thus: Antifungal activity against Saccharomyces cerevisiae MTCC 1344 assessed as zone of inhibition at 15.9 uM incubated for 2 days by cross streak plate method. The note with it: MTCC 1344, 48 h, time 2 day, read-out: IZ. The method in brief: as §2
In assay [5] the test system is Saccharomyces cerevisiae. The assay can be described thus: Antifungal activity against Saccharomyces cerevisiae MTCC 1344 assessed as zone of inhibition at 23.9 uM incubated for 2 days by cross streak plate method. The note with it: MTCC 1344, 48 h, time 2 day, read-out: IZ. Put shortly:
as §2

Assay [6] deals with Saccharomyces cerevisiae. The assay can be described thus: Antifungal activity against Saccharomyces cerevisiae MTCC 1344 assessed as zone of inhibition at 31.8 uM incubated for 2 days by cross streak plate method. The note with it: MTCC 1344, 48 h, time 2 day, read-out: IZ. Put shortly:
as §2

Assay [7] is described as follows: Antioxidant activity assessed as DPPH radical scavenging activity. (In general: DPPH is a stable violet radical that fades when it is reduced.)
Assay [8] has as its system Aspergillus niger. The assay can be described thus: Antifungal activity against Aspergillus niger MTCC 404 assessed as zone of inhibition at 14.8 uM incubated for 2 days by cross streak plate method. Conditions: MTCC 404, 48 h, time 2 day, read-out: IZ. Put shortly: as §2
The subject of assay [9] is Aspergillus niger. The assay can be described thus: Antifungal activity against Aspergillus niger MTCC 404 assessed as zone of inhibition at 22.2 uM incubated for 2 days by cross streak plate method. The note with it: MTCC 404, 48 h, time 2 day, read-out: IZ. Put shortly: as §2
Assay [10] deals with Aspergillus niger. The assay can be described thus: Antifungal activity against Aspergillus niger MTCC 404 assessed as zone of inhibition at 29.7 uM incubated for 2 days by cross streak plate method. Conditions: MTCC 404, 48 h, time 2 day, read-out: IZ. Put shortly: as §2
Assay [11] relates to Saccharomyces cerevisiae. The assay can be described thus: Antifungal activity against Saccharomyces cerevisiae MTCC 1344 assessed as zone of inhibition at 14.8 uM incubated for 2 days by cross streak plate method. Conditions: MTCC 1344, 48 h, time 2 day, read-out: IZ. The method in brief:
as §2

Assay [12] concerns Saccharomyces cerevisiae. The assay can be described thus: Antifungal activity against Saccharomyces cerevisiae MTCC 1344 assessed as zone of inhibition at 22.2 uM incubated for 2 days by cross streak plate method. Conditions: MTCC 1344, 48 h, time 2 day, read-out: IZ. Put shortly:
as §2

In assay [13] the test system is Saccharomyces cerevisiae. The assay can be described thus: Antifungal activity against Saccharomyces cerevisiae MTCC 1344 assessed as zone of inhibition at 29.7 uM incubated for 2 days by cross streak plate method. Conditions: MTCC 1344, 48 h, time 2 day, read-out: IZ. Put shortly:
as §2

For assay [14], the system named is Aspergillus niger. The assay can be described thus: Antifungal activity against Aspergillus niger MTCC 404 assessed as zone of inhibition at 16.8 uM incubated for 2 days by cross streak plate method. The note with it: MTCC 404, 48 h, time 2 day, read-out: IZ. The method in brief: as §2
The test system of assay [15] is Aspergillus niger. The assay can be described thus: Antifungal activity against Aspergillus niger MTCC 404 assessed as zone of inhibition at 25.2 uM incubated for 2 days by cross streak plate method. Conditions: MTCC 404, 48 h, time 2 day, read-out: IZ. The method in brief: as §2
The test system of assay [16] is Aspergillus niger. The assay can be described thus: Antifungal activity against Aspergillus niger MTCC 404 assessed as zone of inhibition at 33.7 uM incubated for 2 days by cross streak plate method. The note with it: MTCC 404, 48 h, time 2 day, read-out: IZ. The method in brief: as §2
The subject of assay [17] is Saccharomyces cerevisiae. The assay can be described thus: Antifungal activity against Saccharomyces cerevisiae MTCC 1344 assessed as zone of inhibition at 16.8 uM incubated for 2 days by cross streak plate method. Conditions: MTCC 1344, 48 h, time 2 day, read-out: IZ. The method in brief:
as §2

For assay [18], the system named is Saccharomyces cerevisiae. The assay can be described thus: Antifungal activity against Saccharomyces cerevisiae MTCC 1344 assessed as zone of inhibition at 25.2 uM incubated for 2 days by cross streak plate method. Conditions: MTCC 1344, 48 h, time 2 day, read-out: IZ. The method in brief: as §2
Assay [19] relates to Saccharomyces cerevisiae. The assay can be described thus: Antifungal activity against Saccharomyces cerevisiae MTCC 1344 assessed as zone of inhibition at 33.7 uM incubated for 2 days by cross streak plate method. Conditions: MTCC 1344, 48 h, time 2 day, read-out: IZ. Put shortly: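 S. cerevisiae MTCC 1344 cultures were incubated for 2 days at 37 °C and then tested by the cross streak plate method.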

`O=C(CSc1nnc(-c2ccccc2OCc2cn(-c3ccc(Cl)cc3)nn2)n1Cc1ccccc1)c1ccc(Cl)cc1`: the MIC in the assay on Staphylococcus aureus was found to be 8 µg/mL; in the assay with Bacillus subtilis, 4 µg/mL; in the assay on Pseudomonas aeruginosa, 8.2 µg/mL; in the assay with Escherichia coli, 8.5 µg/mL. The zone of inhibition at 15.9 µM in the assay on Aspergillus niger [1] and with Saccharomyces cerevisiae [4] was 2 mm throughout. The zone of inhibition at 23.9 µM with Aspergillus niger [2] and in the assay with Saccharomyces cerevisiae [5] was 2 mm in each case. Moreover, the zone of inhibition at 31.8 µM in the assay with Aspergillus niger [3] and in the assay with Saccharomyces cerevisiae [6] was 3 mm throughout. In addition, the outcome in assay [7] was inactive.
As for `O=C(CSc1nnc(-c2ccccc2OCc2cn(-c3ccc(Cl)cc3)nn2)n1Cc1ccccc1)c1ccc(Br)cc1`, the MIC was determined as 8.5 µg/mL in the assay on Staphylococcus aureus, 4.4 µg/mL with Bacillus subtilis, 8.1 µg/mL in the assay with Pseudomonas aeruginosa and 9 µg/mL in the assay with Escherichia coli. Besides, the zone of inhibition at 14.8 µM stood at 2 mm with Aspergillus niger [8] and 1.5 mm with Saccharomyces cerevisiae [11]. Moreover, the zone of inhibition at 22.2 µM in the assay on Aspergillus niger [9] and in the assay on Saccharomyces cerevisiae [12] was 2 mm each time. For the same molecule, the zone of inhibition at 29.7 µM in the assay on Aspergillus niger [10] and in the assay with Saccharomyces cerevisiae [13] was 3 mm in each case. The result in assay [7] was inactive.
For the molecule `O=C(CSc1nnc(-c2ccccc2OCc2cn(-c3ccc(Cl)cc3)nn2)n1Cc1ccccc1)c1ccccc1`, the MIC worked out at 9.7 µg/mL in the assay with Staphylococcus aureus, 5.2 µg/mL in the assay with Bacillus subtilis, 9 µg/mL with Pseudomonas aeruginosa and 10 µg/mL with Escherichia coli. Further, the zone of inhibition at 16.8 µM is 6 mm with Aspergillus niger [14] and 5.8 mm with Saccharomyces cerevisiae [17]. In addition, the zone of inhibition at 25.2 µM turned out to be 8 mm with Aspergillus niger [15] and 5.7 mm in the assay on Saccharomyces cerevisiae [18]. Also, the zone of inhibition at 33.7 µM was determined as 8.2 mm in the assay with Aspergillus niger [16] and 7 mm in the assay with Saccharomyces cerevisiae [19]. In [7], the result was inactive.
Turning to `O=C(CSc1nnc(-c2ccccc2OCc2cn(-c3ccccc3)nn2)n1Cc1ccccc1)c1ccccc1`, the MIC in the assay on Staphylococcus aureus worked out at 7.9 µg/mL; in the assay with Bacillus subtilis it was 5 µg/mL; with Pseudomonas aeruginosa, 7.5 µg/mL; in the assay with Escherichia coli, 10 µg/mL. In addition, the zone of inhibition at 16.8 µM in the assay on Aspergillus niger [14] and in the assay on Saccharomyces cerevisiae [17] was 2 mm in each case. The zone of inhibition at 25.2 µM in the assay with Aspergillus niger [15] and with Saccharomyces cerevisiae [18] was 3 mm each time. The zone of inhibition at 33.7 µM in the assay on Aspergillus niger [16] and with Saccharomyces cerevisiae [19] was 3 mm each time. Moreover, in assay [7], the result was inactive.
As for `O=C(CSc1nnc(-c2ccccc2OCc2cn(-c3ccccc3)nn2)n1Cc1ccccc1)c1ccc(Cl)cc1`, the MIC stood at 9.5 µg/mL in the assay with Staphylococcus aureus, 5 µg/mL in the assay with Bacillus subtilis, 8.8 µg/mL in the assay on Pseudomonas aeruginosa and 9.1 µg/mL in the assay on Escherichia coli. Also, the figures for the zone of inhibition at 16.8 µM in the assay with Aspergillus niger [14] and in the assay on Saccharomyces cerevisiae [17] were 1.5 mm and 2 mm, respectively. Besides, the zone of inhibition at 25.2 µM in the assay on Aspergillus niger [15] and in the assay on Saccharomyces cerevisiae [18] was 3 mm in each case. Further, the zone of inhibition at 33.7 µM with Aspergillus niger [16] and in the assay on Saccharomyces cerevisiae [19] was 3 mm throughout. Besides, the outcome in assay [7] was inactive.

The term MIC denotes the smallest concentration in the dilution series that meets the test's criterion for growth inhibition.
